The source of these data is the EternaBench riboswitch data.

In general, apparent Kd refers to a dissociation constant that holds for the conditions of the assay.

The data set has as its system MS2 coat protein. In words: apparent Kd, MS2 coat protein; higher = weaker binding; RNA-MaP array; FMN 200 µM where present. The gist of the method: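 Each design was made on Illumina sequencing-chip clusters by stalled E. coli RNA polymerase and titrated with SNAP-549-labelled MS2 coat protein from 0.7 or 1.5 nM, doubling to 3 µM, in the absence and then the presence of constant ligand. The buffer was 100 mM Tris-HCl pH 7.5, 80 mM KCl, 4 mM MgCl2, BSA, DTT, yeast tRNA and Tween-20. The apparent Kd is the median of filtered per-cluster fits of binding curves, with green signal normalised to red-channel RNA signal and control-cluster median Fmax.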

[1] abbreviates: designed as: ON switch for flavin mononucleotide, no ligand.
Where [2] appears, read: ligand present: flavin mononucleotide, designed as: ON switch for flavin mononucleotide.
Setting [3] is: designed as: OFF switch for flavin mononucleotide, no ligand.
The mark [4] stands for this setting: ligand present: flavin mononucleotide, designed as: OFF switch for flavin mononucleotide.

With “UUGGUCGUCGUAGGAUAUGUAGGAUAUUCCUACAUGAGGAUCACCCAUGUUGACAUGGAAGAAGGACAGAAGGACGAUGUCCAU”, the “apparent Kd” value runs as follows: under setting [1], 447 nM; under setting [2], 5.71 nM. In the same order, the values of “AAUAAACUCACAGGAUAUAGCAGAGGUCGCUUGAACUUACAGGCGACGAGGCUAGAAGGGUGACCACAUGAGGAUCACCCAUGU” are 1190 nM and 135 nM. For “UUUUAGUCAGGAUAUCGUUAAUUUAAUUGUUUGUAUUAGUUCGAGAAGGGACAUGAGGAUCACCCAUGUACUUU”, the “apparent Kd” value was found to be 23.7 nM under setting [3] and 24.5 nM under setting [4]. For “UUAUUAGCAGGAUAUAUCCGGGAUCACAUGAGGAUCACCCAUGUGACCGCUUGAGAUCCUAUAGAAGGGCUUUAUU”, in that order: 30.6 nM and 56.3 nM. For “AAACAUGUCCGAGGAUAUCUGGAAACACUUUCAAGAGAAGGCGGACAUGAGGAUCACCCAUGUCUCUCCUCAUCAAAUCCAAGU”, in that order: 6.53 nM and 30.2 nM.

In the case of “UUAGGCUUCUAGAAGGCGGUCCAGCUAGAGGACCGAGGAUAUAGGCACCUAACAUGAGGAUCACCCAUGUUAGUGAUUCCUCAA”, the “apparent Kd” value is, setting by setting: under setting [3], 132 nM; under setting [4], 166 nM. Take “AAAAGACAUGAGGAUCACCCAUGUCAAGACAUGGGAGGAUAUGCAUGGAAAACAUGCUGUGCAGAAGGCUCAUGUC”: the “apparent Kd” value by setting is: under setting [1], 32.6 nM; under setting [2], 22.4 nM. In the same order, the values of “AGAUGGUAGAGAGGAUAUCAUGUGCUGACAUGAGGAUCACCCAUGUAGGGACGUCGGUCCAAUUAUGAGAAGGCUCUACCAUCU” are 85.6 nM and 55.9 nM. For “GCUCAUAUCACAGGAUAUGGCCAGCAAAUUUGGCCAGAAGGGUGAUUCAUAUUAAAAUCACAUGAGGAUCACCCAUGUACGGCA”, in that order: 166 nM and 321 nM. With “UUCCUCGAAGGAUAUUCGACUAGGUACAUGAGGAUCACCCAUGUCAUGAGCCCAAUAGGCGAAGAAGGUCGAGUGU”, the “apparent Kd” value by setting is: under setting [3], 23.5 nM; under setting [4], 34.6 nM. For “CGGUGACGUGUAGGAUAUGGCGCUGGGUUUUGCCCAGAAGGACAUGAGGAUCACCCAUGUGGUAGAGGGCUGGCGGCCGCCCGU”, in that order: 17.1 nM and 21.6 nM. Turning to “AGCUAAAACGAAGGAUAUACUGACAUGAGGAUCACCCAUGUCUACAUGAUUUAUUGUGAUCACAUGUAGAAGGUCGUACUAACA”, the “apparent Kd” value was determined as 74.4 nM under setting [1] and 27.7 nM under setting [2].

Turning to “UAUAUGUCAGGAUAUCGAUUGGAGCGGAAUUUAGCUUUGGUCGAGAAGGGACAUGAGGAUCACCCAUGUUCAAC”, the “apparent Kd” value under setting [3] was found to be 19.8 nM and the “apparent Kd” value under setting [4] was 37.8 nM. For “AUUUAACAUGAGGAUCACCCAUGUGAGGAUAUGUCCAUAUUCGGCAAAUCGGAUAUGGACAGAAGGCACACCGG”, in that order: 105 nM and 194 nM. In the same order, the values of “AUUUUUAAGGUAGGAUAUAGUAUGAUGGUUUAAUUAGAAGGAUCUCACAUGAGGAUCACCCAUGUAAUAGGAUUACCCAUGUAU” are 53.7 nM and 33.3 nM.

“GGGAAUAAACCCGUCUCCGCUCAACCAGAAGGGCACGAUAAUAUUACAUGAGGAUCACCCAUGUUGCAGGAUAUGGUGAGCCUC”: the “apparent Kd” value reads like this: under setting [1], 191 nM; under setting [2], 52.9 nM. “CGCAAUAUACAGAAGGAGUUAUUUAGAGGUUUACUAGGAUAUGUUCACAUGAGGAUCACCCAUGUCAUAUGGAGUUUUAUUGCG”: the “apparent Kd” value by setting is: under setting [3], 9.25 nM; under setting [4], 8.33 nM. In the same order, the values of “UCGCUGCGAGGAUAUACAUGAGGAUCACCCAUGUGCGGGUCCGGGUCUUCGUCCAUUAGUAGAAGGCGCAGUGA” are 122 nM and 212 nM. In the case of “AACACAACAUGAAACAUGAGGAUCACCCAUGUUGUUUGUAAUCAGGAUAUGAUUUUAAUAAUGAAUUAGAAGGGAUAUGGAUUU”, the “apparent Kd” value is 28.9 nM under setting [1] and 36.9 nM under setting [2]. Turning to “UAUAUAAUUAAGAGCUGGUCCAAAACAUGAGGAUCACCCAUGUAGGAUAUCAGCACGAUAAGUGCUGAGAAGGACAUCCAGCUC”, the “apparent Kd” value by setting is: under setting [3], 18.5 nM; under setting [4], 16.4 nM.

As for “GGGUUGUGAGGAUAUUAGUUGUACGUCAAUAGACGUAUGGGUGAGAAGGCACAUGAGGAUCACCCAUGUUCCUG”, the “apparent Kd” value under setting [4] came to 126 nM. In the case of “CUGAGCUGAGGAUAUACAUGAGGAUCACCCAUGUGUUAGAGCUUGCGUACAGGCAGAUGUAGAAGGCAGUUCGG”, the “apparent Kd” value is 17.4 nM under setting [3] and 49.7 nM under setting [4]. For “GUCGAAACCAUACUGGUCGACGGUCAGGAUAUACAUGAGGAUCACCCAUGUGCUAUUGAUACUAUGUAGAAGGGACCCACCGCA”, the “apparent Kd” value under setting [3] came out at 15.2 nM.

“GUAGCAUACCGAGGAUAUUCACCGGAAACGGAAACAUGAGGAUCACCCAUGUGGCGAAAGCCUUGGGAGAAGGCGGAAUGCUAC”: the “apparent Kd” value was 195 nM under setting [1] and 24.5 nM under setting [2]. In the same order, the values of “ACACGAAAGUCAGGAUAUGUAUCAGCACGAUAGUUACAUGAGGAUCACCCAUGUUUCACGGGCCAACAGAAGGGACAGGGUGGC” are 18.4 nM and 7.62 nM. With “AAAUAGUUAGGAUAUACAUGAGGAUCACCCAUGUGGACUGAUGGCGCUUGAUUCAGUGGUAGAAGGGACUCAAA”, the “apparent Kd” value is 45.9 nM under setting [3] and 69.2 nM under setting [4]. Consider “AGCGGCGCGGGCCACCGCAGAACCAGAAGGACAUGAGGAUCACCCAUGUAACAAAACAGGGCGGUGUAGGAUAUGGCAGGCUCG”, for which the “apparent Kd” value reads like this: under setting [3], 35.9 nM; under setting [4], 83.2 nM. For “UUUAAGUCAGGAUAUCGUUAAUUUAAUUAUUUAUUUUAAUUCGAGAAGGGACAUGAGGAUCACCCAUGUAAUUU”, in that order: 36.1 nM and 55.9 nM. As to “GUAUGCAUGAGGUAGGAUAUCCAAAACAAAACAUGAGGAUCACCCAUGUAAACAAACAACAAAUGGGAGAAGGACCACAUGUAUAC”, the “apparent Kd” value under setting [1] amounted to 24.4 nM and the “apparent Kd” value under setting [2] was determined as 11.3 nM. For “GUACCUUAUGAGAAGGCGAUCAUAAAACAUGAUCGAGGAUAUCAUGAAAACAUGAGGAUCACCCAUGUAUGGGUAUUAUGGUAC”, in that order: 37.3 nM and 16.7 nM. With “ACAAAUUAGUGAGGAUAUGCUUAAUUUAUAACUGCAGAAGGCACAUACCUCAAGACAUGAGGAUCACCCAUGUGGAAUAUAGAU”, the “apparent Kd” value is, setting by setting: under setting [3], 25.4 nM; under setting [4], 62.8 nM.

As to “UUGGACGUCGUAGGAUAUGUAGGAUAUUCCUACAUGAGGAUCACCCAUGUUGACAUGGAAGAAGGACAGAAAGACGAUGUCCAU”, the “apparent Kd” value reads like this: under setting [1], 333 nM; under setting [2], 6.63 nM.

Take “UAUAUAUAGUAAGGAUAUGUAUAUAUUUUACAAACAGAAGGUACUGACAUGAGGAUCACCCAUGUUUUAGUGUGGGCAUGUAGA”: the “apparent Kd” value reads like this: under setting [3], 57.8 nM; under setting [4], 60 nM.

For “AGGUACAUCGGAGGAUAUCAUGUAAAUACAUGAGGAUCACCCAUGUCGAUGGAGACAUCGGAGAUUGAGAAGGCCGAUGUACCG”, the “apparent Kd” value worked out at 152 nM under setting [1] and 8.62 nM under setting [2]. With “CAGGUAGACUGAGGAUAUACAUUAAACAGCUAGUCUAUCUAGCUGGUCACAUGAGGAUCACCCAUGUAGAAGGCAGUCUGCCUG”, the “apparent Kd” value is, setting by setting: under setting [3], 24.6 nM; under setting [4], 65.4 nM. For “GGGACACAUGAGGAUCACCCAUGUGAGGAUAUGUUAGUUUCGGCCAAAGCCGAAAUUAACAGAAGGCACAUACC”, the “apparent Kd” value by setting is: under setting [3], 36.7 nM; under setting [4], 49 nM.

Take “UUUUCUUUUGUGAGGAUAUACUUGUUUUUUUUUUUGUAGAAGGCACAUGAGGAUCACCCAUGUUUUCUUUCCUG”: the “apparent Kd” value under setting [3] worked out at 17 nM and the “apparent Kd” value under setting [4] was 19.8 nM.

“UUGCGGUAGGAGAAGGACAGAGGCUUAAUUACAUACAUGAGGAUCACCCAUGUAGGAUAUCCUACCUAACGCGGACUCCUCCUG”: the “apparent Kd” value under setting [3] came to 6.82 nM and the “apparent Kd” value under setting [4] turned out to be 7.25 nM. As to “GCGAUUUUGUAAGGAUAUACACGAGUUUCAAGUGUAGAAGGUACUUACAUGAGGAUCACCCAUGUAUACUUGGAUAAUAGUCGC”, the “apparent Kd” value by setting is: under setting [1], 27.9 nM; under setting [2], 23.3 nM.

As to “AAGGAUAGAGGAUAUACAUAGAUACAGAUUCAUGUAGACCUACAUGAGGAUCACCCAUGUAGAAGGCUAUCCUA”, the “apparent Kd” value under setting [3] is 19.2 nM and the “apparent Kd” value under setting [4] amounted to 113 nM. On to “UUAUACGUUGAGGAUAUGUCAGUUAGUAUAUUUACAGAAGGCGAUACAUGAGGAUCACCCAUGUUUAUGGGCAU”, for which the “apparent Kd” value under setting [3] was determined as 213 nM and the “apparent Kd” value under setting [4] was 149 nM. In the same order, the values of “AGGUGACAUGAGGAUCACCCAUGUCAGGAUAUAUACACUGGCGACGUGACGUCGGCAGAUAGAAGGGACAAAGU” are 17.2 nM and 20 nM. As to “GAGUGGUGGAGAGGAUAUACAUUGUUAUUCACUGUAGAAGGUUCUAACAUGAGGAUCACCCAUGUAGGACUAUUCCUGUGUUUU”, the “apparent Kd” value amounted to 13.4 nM under setting [1] and 10.4 nM under setting [2].

Regarding “AGAAACUACGAGAAGGACAUAUGACCAAGACUAAACAUGAGGAUCACCCAUGUAGGAUAUCGUAGUUUCAGGAUCGUGAGAUCA”, the “apparent Kd” value runs as follows: under setting [3], 5.81 nM; under setting [4], 12.2 nM. On to “UGGUACAUCGGAGGAUAUCGUGUGUAAACAUGAGGAUCACCCAUGUCGUACGAGAGUACGGAGAUCGAGAAGGCCGAUGUACCU”, for which the “apparent Kd” value is, setting by setting: under setting [1], 16.4 nM; under setting [2], 15.1 nM.

Turning to “GCACAUGAUACAGGAUAUGUAUUGGAAUUUAUAAUGAGUUAUAUAAUAUUUACAGAAGGGUAUACAUGAGGAUCACCCAUGUGC”, the “apparent Kd” value was 30.7 nM under setting [3] and 23 nM under setting [4]. As for “UGGAUAGGAAAAUUUGUCCAUUGUACAGAAGGCCAACAUGAGGAUCACCCAUGUAAGAAAAGGAUGGAGGAUAUGUAUAGGGCC”, the “apparent Kd” value by setting is: under setting [1], 64.5 nM; under setting [2], 20.9 nM.

Take “AACAGUAGAGGAUAUACAUGAGGAUCACCCAUGUGAUUAUUACGUGGCGUACCACGAAGUAGAAGGCUACUGGA”: the “apparent Kd” value reads like this: under setting [3], 61 nM; under setting [4], 203 nM.
